# Sampled rows, rich in hits. Any-hit rate of the full collection: about 1.8%.
# TRAIL sens C8 – sensitizes caspase-8 expressing cells to TRAIL | NB7+C8 cells + TRAIL, ATPlite viability luminescence | 360,000 tested, 1% active | inhibition (viability loss, TRAIL sensitization), % at 10 µM;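 active = compounds causing at least 50% loss of cell viability in the single-dose screen, relative to plate controls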
# STAT3 act-1 – increases IL-6 driven STAT3 reporter signal; activation (% of control), % at 5.6 µM; 190,000 tested, 0.91% active; U3A cells, IL-6 STAT3-luciferase reporter, luminescence; 100% = signal with IL-6 EC80 alone;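 active = activation above the screen-wide mean of compound activation plus 3 SD, cut at about 130% in these data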;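 note: 0% = background luminescence of wells with medium and substrate only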
#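 Test system: STAT3-luciferase reporter U3A cells; Detection: reporter luminescence signal; Times: 1 h compound pre-exposure, 6 h IL-6 stimulation, 37 °C; Benchmarks: IL-6-only high control; Also added: IL-6 stimulus at 33 ng/mL final.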
# STAT3 inh – inhibitors of IL-6 induced STAT3 signaling. U3A cells, IL-6 STAT3-luciferase reporter, luminescence; host cell line lacks STAT1. inhibition, % at 5.5 µM. 190,000 tested, 0.89% active. AID 862;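 active = inhibition above the mean inhibition across all screened compounds plus 3 SD, cut at about 44% in these data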;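 note: 0% = DMSO only wells and 100% = 100 µM nifuroxazide control wells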
# STAT1 inh-1 – reduces IFN-gamma driven STAT1 reporter signal. NIH 3T3 STAT1-luciferase reporter, luminescence. inhibition, % at 5.5 µM. 200,000 tested, 0.35% active. AID 920;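 active = inhibition above a set limit, the mean inhibition across all tested compounds plus 3 SD, cut at about 34% in these data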;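 note: 0% = IFN-gamma with DMSO and 100% = IFN-gamma with 300 µM nifuroxazide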
# PPC-1+TRAIL kill – compounds killing PPC-1 cancer cells with TRAIL present (potentiator screen, no TRAIL-free arm); AID 1443; cell killing (% activity), % at 4 µM or 5 µM; 220,000 tested, 0.41% active; PPC-1 cells + TRAIL, ATPLite viability luminescence;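 active = cell killing above 50% in the first pass at 4 µM, then a duplicate retest at 5 µM averaging 50% or more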;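 note: plate controls were cells with TRAIL plus DMSO for no effect and medium-only wells lacking cells for full effect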
# STAT3 act-2 – STAT3 activation, confirmation assay; 1,200 tested, 64% active; potentiation (% of control), % at 5.7 µM; shares compounds with STAT3 act-1; U3A STAT3-luciferase reporter, IL-6 potentiation, luminescence; U3A cells lack STAT1; 100 means same as IL-6 alone;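 active = percent activation of the STAT3 luciferase reporter above a set limit taken from the earlier primary screen, cut at about 130% in these data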;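 note: 0% = background signal of medium plus substrate and 100% = median of IL-6 with DMSO wells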
# NFkB act 2 – NF-kappaB activation in STAT3 activator counter-screen. shares compounds with STAT3 act-1. human cells, NF-kappaB reporter activation. activation (% of control), % at 5.7 µM. 1,200 tested, 11% active. AID 1309; in the data active = activation above about 120%;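 note: reporter induced by TNF-alpha stimulation; 100% = median of stimulated DMSO wells and 0% = no signal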
# STAT1 act STAT3c – STAT1 activation in STAT3 activator counter-screen; NIH 3T3 STAT1-luciferase reporter, IFN-gamma, luminescence; shares compounds with STAT3 act-1; AID 1318; activation (% of control), % at 5.7 µM; 1,200 tested, 13% active;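 active = activation above the solvent-only control well mean plus 3 SD, set per screening run, cut at about 120% in these data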;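 note: 100% = IFN-gamma with DMSO median signal so 100% means no change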
# STAT1 inh-2 – STAT1 inhibition, confirmation assay; 200 tested, 55% active; inhibition, % at 5.5 µM; AID 1263; NIH 3T3 STAT1-luciferase reporter, IFN-gamma, luminescence; shares compounds with STAT1 inh-1;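 active = triplicate mean inhibition exceeding the hit cutoff computed for the primary STAT1 screen, cut at about 35% in these data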;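 note: 0% = DMSO with IFN-gamma and 100% = 300 µM nifuroxazide with IFN-gamma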
# NFkB inh – NF-kappaB inhibition in STAT1 inhibitor counter-screen; 200 tested, 30% active; HEK293T NF-kB luciferase reporter, TNF-alpha induced, luminescence; shares compounds with STAT1 inh-1; inhibition, % at 5.7 µM;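 active = inhibition above the mean of solvent-only control wells plus 3 SD of those wells, cut at about 15% in these data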;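 note: 0% = DMSO with TNF-alpha and 100% = MG-132 control with TNF-alpha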
# STAT3 inh STAT1c – STAT3 inhibition in STAT1 inhibitor counter-screen | shares compounds with STAT1 inh-1 | U3A cells, IL-6 STAT3 luciferase reporter, luminescence; cells lacking STAT1 | inhibition, % at 5.7 µM | 200 tested, 20% active | AID 1310;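 active = inhibition above the mean of solvent-only control wells plus 3 SD, set per campaign, cut at about 25% in these data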;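 note: 0% = IL-6 plus DMSO and 100% = IL-6 plus nifuroxazide control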
# PPC-1 tox – PPC-1 cell cytotoxicity | PPC-1 viability, ATPlite luminescence, overnight | AID 1447 | cytotoxicity, % at 5 µM | 1,200 tested, 50% active | shares compounds with PPC-1+TRAIL kill;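 active = reconfirmed compounds whose average cytotoxicity reaches 50% or more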;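 note: 0% = DMSO-treated cells and 100% = wells holding medium but no cells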
# Active calls of the source: *; . = no result shown.
SMILES,TRAIL sens C8,STAT3 act-1,STAT3 inh,STAT1 inh-1,PPC-1+TRAIL kill,STAT1 inh-2,NFkB inh,STAT3 inh STAT1c,others
O=c1[nH]c(=O)n(C2OC(CO)C(O)C2O)c2c1CCCC2 (stereo not given),-1,.,.,.,.,.,.,.,
OCc1ccccc1-c1ccc2nncn2c1,-9,.,.,.,.,.,.,.,
Cc1cc(=O)n(C(NC(=O)c2ccccc2)C(=O)c2ccccc2)cn1 (stereo not given),-6,91,12,42*,7,46*,1,-61,
COCCN1CCN(c2cc(-c3ccccc3)nc3cc(-c4cccc(F)c4)nn23)CC1,41,92,11,6,14,.,.,.,PPC-1 tox=6
CCCCC(=O)N1CCN(c2nc3ccc(OCC)cc3s2)CC1,-5,.,.,.,.,.,.,.,
CC(C)c1nc(NCC2CCCO2)c(C#N)c2c1COC(C)(C)C2 (stereo not given),-12,105,-2,-5,-2,.,.,.,PPC-1 tox=-7
COc1ccc(/C(N)=N/OC(=O)c2cccc([N+](=O)[O-])c2)cc1,10,127,-37,-3,7,.,.,.,
Oc1ccccc1/C=N/Nc1cccc2cccnc12,26,162*,-67,11,-8,.,.,.,STAT3 act-2=164*;NFkB act 2=98;STAT1 act STAT3c=93
O=Cc1nccc2ccccc12,10,.,.,.,.,.,.,.,
CC(C)(C)C1CCc2c(sc(NC(=O)c3cccs3)c2C(N)=O)C1 (stereo not given),42,94,8,54*,24,-58,-6,-21,
CS(=O)(=O)Nc1ccc(C2=NN(C(=O)c3ccco3)C(c3cccc(F)c3)C2)cc1 (stereo not given),-4,91,20,56*,-2,29,-10,13,
COc1ccc(NC(=O)c2nc[nH]c2C(=O)N(C)CCO)cc1,6,.,.,.,.,.,.,.,
COc1ccc(-c2nc(Cn3c(SCc4cccc(F)c4)nc4ccncc43)c(C)o2)cc1OC,6,94,8,1,12,.,.,.,
O=S(=O)(CC(CN1CCCCC1)N1CCCCC1)c1ccc2ccccc2c1 (stereo not given),-11,104,2,35*,10,15,-3,-50,
Cc1c(NC(=O)c2ccc(NS(=O)(=O)c3ccccc3)cc2)c(=O)n(-c2ccccc2)n1C,-10,.,.,.,.,.,.,.,
CCCS(=O)(=O)c1nnnn1-c1cccc(OC)c1,2,95,11,46*,2,52*,24*,0,
CC1=NN(c2ccc(Br)cc2)C(=O)/C1=C/c1cccs1,-5,181*,-94,15,-5,.,.,.,STAT3 act-2=155*;NFkB act 2=99;STAT1 act STAT3c=91
CCOC(=O)c1cc2c(=O)n3ccccc3nc2n(Cc2ccco2)c1=NC(=O)c1ccc(OC)cc1OC,-13,83,23,60*,23,22,10,25*,
CN1C2C=C3C(C#N)=C(N)C(C#N)(C#N)[C@@H](c4cccs4)C3C1CC2 (stereo not given in full),-6,100,2,-4,17,.,.,.,PPC-1 tox=6
COc1ccc(-c2nc(Cn3c(SCc4ccc(C)cc4)nc4ccncc43)c(C)o2)cc1OC,3,114,-7,-1,20,.,.,.,PPC-1 tox=14
COc1cc(/C=C/C(=O)OCC(=O)NC(=O)NC(C)C)cc(S(=O)(=O)N2CCc3ccccc32)c1OC,-8,91,13,59*,8,46*,18*,-4,
CCOC(=O)C(=CNc1cc(C)nn1-c1ccccc1)C(=O)OCC,-3,92,12,52*,1,46*,0,6,
Cc1nn(-c2ccc(Cl)cc2)c2sc(C(=O)N3CCN(C(=O)c4ccco4)CC3)cc12,.,.,.,.,12,.,.,.,
Cc1cccc(-n2cc(-c3ccccc3)c3c(N4CCOCC4)ncnc32)c1,21,94,8,38*,8,18,9,-51,
COc1ccccc1/C=N/Nc1cc(C)nc2ccc(C)cc12,2,.,.,.,.,.,.,.,
SMILES,TRAIL sens C8,STAT3 act-1,STAT3 inh,STAT1 inh-1,PPC-1+TRAIL kill,STAT1 inh-2,NFkB inh,STAT3 inh STAT1c,others
CCSc1nnc(NC(=O)C2CCCN(C(=O)c3ccc(Cl)cc3)C2)s1 (stereo not given),5,.,.,.,.,.,.,.,
O=C(O)c1cccc(N/N=C/c2cccs2)c1,7,83,22,60*,33,43*,79*,-24,
CCOC(=O)C1CCN(CC(=O)Nc2c(C(=O)OC)[nH]c3ccc(Cl)cc23)CC1,27,70,40,37*,13,33,3,29*,
CCOC(=O)N1CCN(c2ncnc3c2[nH]c2ccc(F)cc23)CC1,31,73,34,54*,10,61*,19*,37*,
OCC1OC(c2ccc(O)cc2O)C(O)C1O (stereo not given),6,.,.,.,.,.,.,.,
O=C(c1c[nH]c2ccccc12)C(Cl)c1ccccc1 (stereo not given),-1,.,.,.,.,.,.,.,
CCOC(=O)CCS(=O)(=O)c1nc(-c2ccccc2)cc(C(F)(F)F)n1,-7,96,8,40*,-26,45*,0,0,
Cn1c2ccc(Cl)cc2c2nc3ccccc3nc21,6,173*,-75,-9,6,.,.,.,STAT3 act-2=173*;NFkB act 2=118;STAT1 act STAT3c=131*;PPC-1 tox=21
CCOC(=O)N1CCN(C(=O)c2ccc3c(=O)n(-c4ccccc4F)c(=S)[nH]c3c2)CC1,2,89,17,40*,10,13,-12,0,
Cc1ccc(NCC(=O)N/N=C/c2cc3ccccc3nc2Cl)cc1,-2,178*,-90,9,17,.,.,.,STAT3 act-2=171*;NFkB act 2=113;STAT1 act STAT3c=107
O=[N+]([O-])c1c(Nc2ccccc2O)ccc2nonc12,-3,80,31,6,.,.,.,.,
c1ccc(-c2csc(Nc3ccccn3)n2)cc1,31,.,.,.,.,.,.,.,
CCc1nnc(NC(=O)CS(=O)(=O)Cc2ccccc2)s1,9,.,.,.,.,.,.,.,
c1cnc2nc(-c3ccc4c(c3)OCO4)cn2c1,23,95,11,-42,26,.,.,.,
